In ChEMBL document CHEMBL1124393, “Synthesis, cytotoxicity, and antiviral activity of some acyclic analogues of the pyrrolo[2,3-d]pyrimidine nucleoside antibiotics tubercidin, toyocamycin, and sangivamycin” (J Med Chem, 1989) one finds IC50 and Control data, which are given here for 13 compounds.

Bounds are passed on as bounds.

Assay [1] is described as follows: Cytotoxicity was evaluated against the Monkey kidney cells (BSC). The assay is classed as cell-based. Particulars: Cercopithecidae. In outline:
(§1)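 Uninfected HFF (human diploid foreskin fibroblasts) or BSC-1 (African green monkey kidney) cells in MEM with Earle's salts and 10% FBS, within the plaque-reduction plates. Drug-induced cytopathology was scored 0 to 4+ at 35- and 60-fold magnification on the day of staining for plaque enumeration.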

Assay [2] can be described thus: (§2) Antiviral activity of the compound was evaluated against the Herpes simplex virus type-1 in BSC-1 cells. The assay is classed as functional, cell-based. To be noted: Human alphaherpesvirus 1, BSC-1. The method, boiled down: (§3)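 HSV-1 strain S-148 plaque reduction in BSC-1 monolayers (MEM with Earle's salts, 10% fetal bovine serum); inoculum about 100 PFU; compound dissolved in overlay medium. Percent inhibition regressed against log concentration to give IC50. Acyclovir or ganciclovir positive controls in every assay; assay sets rejected if control deviated >1.5 SD from its mean.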

A further assay has as its system Human betaherpesvirus 5. Nature of the assay: Antiviral activity of the compound was evaluated against the Human cytomegalo virus (HCMV). It counts as functional, organism-based. In outline:
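HCMV Towne strain (plaque-purified P0 isolate), plaque reduction in HFF monolayers; inoculum about 50 PFU; compound dissolved in overlay medium. IC50 taken from linear regression of percent inhibition against log concentration. Positive controls (acyclovir, ganciclovir) in all assays; sets rejected when control deviated >1.5 SD from its mean.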

Assay [3] in a line: Cytotoxicity was evaluated against the Human diploid cells (HFF). It counts as cell-based. In outline:
as §1

A short description of assay [4]: (§4) Cytotoxicity was evaluated in Human neoplastic cell line (KB). The assay is classed as functional, cell-based. In outline: (§5)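 KB human epidermoid oral carcinoma cells in MEM with Hanks salts and 5% FBS. Inhibition of radiolabeled precursor incorporation into DNA, RNA and protein was measured. IC50s from regression against log concentration; the three values were averaged, two to five experiments each.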

Assay [5] deals with L1210. Nature of the assay: Compound effect on the growth rate at 10e-4 M in L1210 Murine Leukemic cells. It counts as functional, Mus musculus. The method, boiled down: (§6)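 Murine L1210 leukemia cells in static suspension culture in Fischer's medium, exposed to 10⁻⁴ M compound over 3 days. Growth rate is the ratio of control to treated population doubling time, expressed as percent of control.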

The subject of assay [6] is L1210. Put plainly: In vitro cytotoxicity was evaluated against the L1210 Murine leukemic cells. It counts as cell-based. Particulars: Mus musculus. The method, boiled down:
(§7)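 Murine L1210 cells in static suspension in Fischer's medium, growth followed over 3 days across a range of concentrations. Growth rate is the slope of log cell number versus time relative to control, from the doubling-time ratio. IC50 is the concentration reducing growth rate to 50% of control.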

Assay [7] has as its system L1210. Nature of the assay: (§8) Compound effect on the growth rate of L1210 murine leukemia cells at 10e-4 M concentration. The assay is classed as functional, Mus musculus. The method, boiled down:
as §6

Assay [8] can be described thus: as §4. The assay is classed as cell-based. In outline:
as §5

For assay [9], the system named is L1210. The description is as §8. It counts as functional. In outline: as §6
Another assay has as its system Human alphaherpesvirus 1. The description is as §2. It counts as functional, organism-based. To be noted: Human alphaherpesvirus 1, BSC-1. The method, boiled down:
as §3

The next assay is filed under the species Mus musculus. Put plainly: Cytotoxicity was evaluated against the L1210 Murine leukemic cells in vitro. In outline: as §7

A word on the IC50: it is the concentration that gives 50% inhibition.

Consider `Nc1ncnc2c1ccn2C(CO)OC(CO)CO` (stereo not given), for which the IC50 (in assay [1]; in assay [2]; in the assay on Human betaherpesvirus 5; in assay [3]; in assay [4]) was over 100 µM throughout. The compound also yielded a Control in the assay with L1210 [5] of 93%.

As for `N/C(=N\O)c1cn(COC(CO)CO)c2ncnc(N)c12`, the IC50 (in [1]; in assay [2]; in the assay with Human betaherpesvirus 5; in assay [3]; with L1210 [6]) was over 100 µM in each case. In the assay on L1210 [7], this compound gave a Control of 80%.

As to `N#Cc1cn([C@@H]2O[C@H](CO)[C@@H](O)[C@H]2O)c2ncnc(N)c12` [TOYOCAMYCIN], the 50% inhibitory concentration (IC50) in the assay on Human betaherpesvirus 5 worked out at 0.05 µM; in assay [3] it was 0.03 µM; in the assay on L1210 [6], 0.004 µM; in assay [4], 0.04 µM.

Turning to `NC(=S)c1cn(COC(CO)CO)c2ncnc(N)c12`, the IC50 in assay [1] was over 100 µM; in [2], over 100 µM; in the assay on Human betaherpesvirus 5, 8 µM; in [3], over 100 µM; in the assay with L1210 [6], over 100 µM; in [8], over 100 µM. In the assay on L1210 [9], the Control came to 71%.

Turning to `Nc1nc2c(ncn2COC(CO)CO)c(=O)[nH]1` [GANCICLOVIR], the IC50 in [1] was over 100 µM; in assay [2] it was 3 µM; in assay [3], over 100 µM; in [8], 1000 µM.

Consider `Nc1ncnc2c1ccn2[C@@H]1O[C@H](CO)[C@@H](O)[C@H]1O` [TUBERCIDIN], for which the IC50 in [3] amounted to 0.3 µM; in the assay with L1210 [6] it was 0.04 µM; in assay [4] it was 0.7 µM.

As for `NC(=O)c1cn(C(CO)OC(CO)CO)c2ncnc(N)c12` (stereo not given), the IC50 (in [1]; in [2]; with Human betaherpesvirus 5; in [3]) was over 100 µM throughout. In the assay with L1210 [5], this compound displayed a Control of 90%.

Regarding `N#Cc1cn(COC(CO)CO)c2ncnc(N)c12`, the IC50 is over 100 µM in assay [1]; over 100 µM in [2]; over 320 µM with Human betaherpesvirus 5; over 320 µM in assay [3]; over 100 µM in the assay on L1210 [6]. Further, the Control in the assay on L1210 [7] amounted to 87%.

Turning to `Nc1ncnc2c1ccn2COC(CO)CO`, the IC50 (in assay [1]; with Human betaherpesvirus 5; in assay [3]; with Human alphaherpesvirus 1) was over 100 µM each time.

For the compound `Nc1nc2c(ncn2COCCO)c(=O)[nH]1` [ACYCLOVIR], the IC50 in [1] was over 100 µM; in [2], 2.6 µM; in assay [3] it was over 100 µM; in [8] it was over 100 µM.

Regarding `N#Cc1cn(C(CO)OC(CO)CO)c2ncnc(N)c12` (stereo not given), the IC50 (in assay [1]; in assay [2]; in the assay with Human betaherpesvirus 5; in [3]; in the assay listed under Mus musculus) was over 100 µM each time. This compound also had a Control in the assay on L1210 [5] of 80%.

Turning to `NC(=O)c1cn(COC(CO)CO)c2ncnc(N)c12`, the IC50 in assay [1] was over 100 µM; in assay [2], over 100 µM; with Human betaherpesvirus 5, 144 µM; in assay [3], over 320 µM; with L1210 [6], over 100 µM. Besides, the Control in the assay on L1210 [7] was 84%.

For the compound `NC(=O)c1cn([C@@H]2O[C@H](CO)[C@@H](O)[C@H]2O)c2ncnc(N)c12` [SANGIVAMYCIN], the IC50 with Human betaherpesvirus 5 was determined as 0.03 µM; in assay [3], 0.08 µM; in the assay with L1210 [6], 0.003 µM; in [4], 0.2 µM.
